Converted amounts (≈) assume the structure as drawn.
Tests used:
[1] = species on record: Mustela putorius furo; assay: Increased contractile force of ferret papillary muscle; type: functional, Muscle tissue
Summary of the method: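 Isolated ferret papillary muscle, 30-min preincubation with compound; value is the concentration (μM) giving a 20% increase in contractile force. Mean of at least two determinations, with and without 1 μM propranolol co-administration.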

[2] = species on record: Canis familiaris; assay: Half life time was observed by 50% conversion to compound 1 in dog plasma; type: ADME, Canis lupus familiaris; conditions: in vitro
Summary of the method: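 Prodrug with internal standard diluted 1:100 from stock in 0.05 M NaH2PO4/0.1% H3PO4 into fasted canine plasma, held at 37 °C. Conversion to parent followed by HPLC; half-life of drug consumed.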

[3] = Half life time was observed by 50% conversion to compound 1 at pH 1.5; type: ADME
Summary of the method: (§1)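 Aliquots taken at set intervals; prodrug, parent and internal standard quantified by reversed-phase HPLC with UV detection (alkyl phenyl column, 50 °C, phosphate/CH3CN gradient). t1/2 of drug consumed; mean of at least two determinations.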

[4] = Solubility was measured in pH 7.4 phosphate buffer; type: physicochemical
Summary of the method: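 Solubility in pH 7.4 phosphate buffer, quantified by HPLC.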

[5] = Half life time was observed by 50% conversion to compound 1 at pH 7.4; type: ADME; summary of the method: as §1
[6] = Partition coefficient was determined in an octanol/ pH 7.4 phosphate buffer system.; type: physicochemical; conditions: octanol/water
[7] = Inhibition of c-AMP phosphodiesterase

SMILES | C20 [1] [µM] | T1/2 [2] [h] | T1/2 [3] [h] | solubility [4] [µM] | T1/2 [5] [h] | Partition coefficient [6] | IC50 [7] [µM]
CCc1nc(O)n(C(C)=O)c1C(=O)c1ccc(-n2ccnc2C)cc1 | 0.2 | 0.5 | 21 | 40 (≈ 13.5 µg/mL) | 8 | 26 | –
CCc1nc(O)n(C(=O)Cc2ccccc2)c1C(=O)c1ccc(-n2ccnc2C)cc1 | 0.2 | – | 39 | 25 (≈ 10.4 µg/mL) | 1.5 | – | –
CCc1nc(O)n(Cc2ccccc2)c1C(=O)c1ccc(-n2ccnc2C)cc1 | 13 | – | – | – | – | – | –
CCc1nc(O)n(C(=O)C(C)C)c1C(=O)c1ccc(-n2ccnc2C)cc1 | 0.3 | 0.783 | 132 | 10 (≈ 3.66 µg/mL) | 8 | > 200 | –
CCC(=O)n1c(O)nc(CC)c1C(=O)c1ccc(-n2ccnc2C)cc1 | 0.3 | 0.5 | 17 | 30 (≈ 10.6 µg/mL) | 6 | 52 | –
CCc1[nH]c(O)nc1C(=O)c1ccc(-n2ccnc2C)cc1 | 0.5 | – | – | 44 (≈ 13 µg/mL) | – | 7 | –
CCc1nc(O)n(C(=O)c2ccccc2)c1C(=O)c1ccc(-n2ccnc2C)cc1 | 0.2 | 0.633 | 263 | 23 (≈ 9.21 µg/mL) | 25 | 92 | 157
